A short description of data set [1]: Metabolic stability as percent of drug remaining after incubation with human liver S9 for 30 min was determined. Conditions: for remaining at 0.5 h: liver S9, read-out: Activity. Format: ADME, subcellular, Liver S9 fraction. In short, it runs like this: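 Incubation with human liver S9 (2 mg/mL) plus NADPH for 30 min, read as percent parent remaining. A standard was run in every assay, and data were accepted only if the standard fell within ±5% of its historical mean.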

Data set [2] in a line: Area under curve for the compound was determined in rats after 2 mg/kg oral dose. Details: dose 2 mg/kg, route oral. Conditions: rat, in vivo. It is filed as ADME, organism-based.
Data set [3] can be described thus: Bioavailability in dog after 5 mg/kg oral dose. It is filed as ADME, organism-based, Canis lupus familiaris. Conditions: in vivo.
Data set [4] can be described thus: Oral bioavailability in rat (dose 2 mg/kg). It is filed as ADME, organism-based. The conditions noted are these: in vivo.
A short description of data set [5]: Plasma clearance in rats after 1 mg/kg intravenous dose. Conditions: rat; for clearance: plasma.
Data set [6] can be described thus: Half life in rats after 1 mg/kg intravenous dose. Conditions: rat, in vivo.
A short description of data set [7]: Plasma clearance in dog after 1 mg/kg intravenous dose. The conditions noted are these: in vivo.
Data set [8] is described as follows: Area under curve for the compound was determined in dog after 5 mg/kg oral dose. Details: dose 5 mg/kg, route oral. It is filed as ADME, organism-based, Canis lupus familiaris. Conditions: in vivo.
Data set [9] in a line: Half life in dog after 1 mg/kg intravenous dose. Conditions: in vivo.
The nature of data set [10]: Area under curve for the compound was determined in dog after 4 mg/kg oral dose. It is filed as ADME, organism-based, Canis lupus familiaris. Details: dose 4 mg/kg, route oral. The conditions noted are these: in vivo.
Data set [11] in a line: Bioavailability in dog after 4 mg/kg oral dose. Format: ADME, organism-based, Canis lupus familiaris. Conditions: in vivo.
The nature of data set [12]: Half life in dog after 1 mg/kg intravenous dose. Conditions: in vivo. The source holds these as a separate data set.
Data set [13] can be described thus: Plasma clearance in dog after 1 mg/kg intravenous dose. The conditions noted are these: in vivo. The source holds these as a separate data set.

Consider 28 molecules from ChEMBL document CHEMBL1138718, “CVT-4325: a potent fatty acid oxidation inhibitor with favorable oral bioavailability” (Bioorg Med Chem Lett, 2004).

Take `Cc1nc2cc(OC[C@H](O)CN3CCN(Cc4nnc(-c5ccc(Cl)cc5)o4)CC3)ccc2s1`: the remaining at 0.5 h in data set [1] turned out to be 34%.

For `Cc1nc2cc(OC[C@H](O)CN3CCN(Cc4nnc(-c5ccc(C(F)(F)F)cc5)o4)CC3)ccc2s1`, the remaining at 0.5 h in data set [1] was 49%.

In the case of `Cc1nc2cc(OC[C@H](O)CN3CCN(Cc4noc(-c5ccc(Cl)cc5Cl)n4)C[C@@H]3C)ccc2s1` (stereo in doubt; 32), the Activity in [1] (s9, 0.5 h, 0.5 h) came to 30%.

As for `Cc1nc2cc(OC[C@H](O)CN3CCN(Cc4noc(-c5ccc(Cl)cc5Cl)n4)C[C@@H]3C)ccc2s1` (stereo in doubt; 31), the remaining at 0.5 h in data set [1] came out at 17%.

`Cc1nc2cc(OC[C@H](O)CN3CCN(Cc4noc(-c5cccc(F)c5)n4)CC3)ccc2s1`: in data set [1], the remaining at 0.5 h is 42%.

Regarding `Cc1nc2cc(OC[C@H](O)CN3CCN(Cc4nc(-c5ccc(Cl)cc5Cl)no4)CC3)ccc2s1`, the remaining at 0.5 h in data set [1] was 29%.

Consider `Cc1nc2cc(OC[C@H](O)CN3CCN(Cc4nc(-c5ccc(C(F)(F)F)cc5)no4)CC3)ccc2s1`, for which, in [1], the remaining at 0.5 h is 72%.

Regarding `Cc1nc2cc(OC[C@H](O)CN3CCN(Cc4noc(-c5ccc(C#N)cc5)n4)CC3)ccc2s1`, the remaining at 0.5 h in data set [1] came to 56%.

For the molecule `Cc1nc2cc(OC[C@H](O)CN3CCN(Cc4nc(-c5ccc(C(C)(C)C)cc5)no4)CC3)ccc2s1`, the remaining at 0.5 h in data set [1] is 39%.

On to `Cc1nc2cc(OC[C@H](O)CN3CCN(Cc4noc(-c5cccc(Cl)c5)n4)CC3)ccc2s1`, for which the remaining at 0.5 h in data set [1] turned out to be 38%.

As to `Cc1nc2cc(OC[C@H](O)CN3CCN(Cc4noc(-c5ccc(C(C)(C)C)cc5)n4)CC3)ccc2s1`, the remaining at 0.5 h in [1] came out at 18%.

Consider `Cc1nc2cc(OC[C@H](O)CN3CCN(Cc4noc(-c5ccc(Cl)cc5Cl)n4)CC3)ccc2s1`, for which the remaining at 0.5 h in data set [1] worked out at 33%.

Turning to `Cc1nc2cc(OC[C@H](O)CN3CCN(Cc4nc(-c5ccc(Cl)cc5)no4)CC3)ccc2s1`, the remaining at 0.5 h in data set [1] was 66%.

The AUC is concentration integrated over time. By bioavailability is commonly meant dose-corrected exposure relative to a reference, in per cent. High values mean good availability, low ones poor availability. By clearance is commonly meant the rate of elimination divided by the concentration. The low end stands for inefficient removal, the high end for efficient removal. As a reminder, the half-life is how long it takes for the measured level to halve. As to `Cc1nc2cc(OC[C@H](O)CN3CCN(Cc4noc(-c5ccc(C(F)(F)F)cc5)n4)C[C@@H]3C)ccc2s1`, the values for the AUC in data set [2] (read-out: AUC) and in data set [8] were 253 ng·h/mL and 1093 ng·h/mL, respectively. Besides, the remaining at 0.5 h in data set [1] turned out to be 43%. In [3], the Bioavailabiility is given as 30%. The molecule also registered a bioavailability in data set [4] of 29%. In addition, the clearance in [5] stood at 19.7 mL/min/kg. For the same molecule, the half-life in [6] is 4 h; in data set [9], 65 h. The molecule further showed a Plasma clearance in [7] of 4.6 mL/min/kg.

With `Cc1nc2cc(OC[C@H](O)CN3CCN(Cc4nc(-c5ccc(C(F)(F)F)cc5)sc4C)CC3)ccc2s1`, the remaining at 0.5 h in data set [1] stood at 40%.

For `COc1ccc(-c2nc(CN3CCN(C[C@@H](O)COc4ccc5sc(C)nc5c4)CC3)no2)cc1`, in data set [1], the remaining at 0.5 h turned out to be 39%.

For `Cc1cccc(-c2nc(CN3CCN(C[C@@H](O)COc4ccc5sc(C)nc5c4)CC3)no2)c1`, in [1], the remaining at 0.5 h amounted to 31%.

In the case of `Cc1nc2cc(OC[C@H](O)CN3CCN(Cc4nnc(-c5ccc(C(C)(C)C)cc5)o4)CC3)ccc2s1`, the remaining at 0.5 h in data set [1] was 25%.

Turning to `Cc1nc2cc(OC[C@H](O)CN3CCN(Cc4csc(-c5ccc(C(F)(F)F)cc5)n4)CC3)ccc2s1`, in [1], the remaining at 0.5 h was 40%.

Turning to `Cc1nc2cc(OC[C@H](O)CN3CCN(Cc4nc(-c5ccc(C(C)C)cc5)no4)CC3)ccc2s1`, in data set [1], the remaining at 0.5 h is 21%.

`Cc1nc2cc(OC[C@H](O)CN3CCN(Cc4nc(-c5ccc(Cl)c(Cl)c5)no4)CC3)ccc2s1`: the remaining at 0.5 h in data set [1] stood at 36%.

On to `Cc1nc2cc(OC[C@H](O)CN3CCN(Cc4noc(-c5ccc(Cl)c(Cl)c5)n4)CC3)ccc2s1`, for which the remaining at 0.5 h in [1] was 30%.

In the case of `Cc1nc2cc(OC[C@H](O)CN3CCN(Cc4coc(-c5ccc(C(F)(F)F)cc5)n4)CC3)ccc2s1`, the remaining at 0.5 h in data set [1] is 43%.

Take `Cc1nc2cc(OC[C@H](O)CN3CCN(CC(=O)Nc4c(C)cccc4C)CC3)ccc2s1`: the AUC in [2] turned out to be 30.5 ng·h/mL. The same molecule came in with a F in data set [4] of 19%. The molecule further showed a Plasma clearance in data set [5] (in vivo) of 54.5 mL/min/kg. The same molecule had a half-life in data set [6] of 1.4 h.

Take `Cc1nc2cc(OC[C@H](O)CN3CCN(Cc4noc(-c5ccc(C(C)C)cc5)n4)CC3)ccc2s1`: the remaining at 0.5 h in data set [1] amounted to 31%.

On to `Cc1nc2cc(OC[C@H](O)CN3CCN(Cc4noc(-c5ccc(Cl)cc5)n4)CC3)ccc2s1`, for which the remaining at 0.5 h in [1] was determined as 48%.

With `Cc1nc2cc(OC[C@H](O)CN3CCN(Cc4noc(-c5ccc(C(F)(F)F)cc5)n4)CC3)ccc2s1`, the AUC stood at 1776 ng·h/mL in data set [10] and 282 ng·h/mL in [2] (read-out: AUC). Further, the Bioavailabiility in data set [11] is 93%. In addition, in data set [1], the remaining at 0.5 h is 74%. The half-life was 13.6 h in data set [12] and 3.2 h in data set [6]. The bioavailability in data set [4] worked out at 38%. Besides, in data set [5], the clearance stood at 22.5 mL/min/kg. For the same molecule, in data set [13], the Plasma clearance amounted to 12.2 mL/min/kg.

Consider `Cc1nc2cc(OC[C@H](O)CN3CCN(Cc4noc(-c5ccc(F)cc5)n4)CC3)ccc2s1`, for which the remaining at 0.5 h in [1] came out at 50%.
